≈ marks a conversion by molar mass, not a printed value.
Assays:
[1] = Inhibition of Pseudomonas aeruginosa recombinant His-tagged CFTR inhibitory factor expressed in expressed in Top10 Escherichia coli cells assessed as formation of 6-methoxy-2-naphthaldehyde preincubated for 5 mins followed by addition of CMNGC as substrate measured for 10 mins in presence of BSA by fluorescent-based assay
[2] = Stability in human liver microsomes assessed as compound remaining measured after 60 mins in presence of NADPH by LC-MS/MS analysis; format: ADME; conditions: read-out: Stability
[3] = target: T1, Epoxide hydrolase 1 (Homo sapiens, UniProt P07099); experiment: Inhibition of recombinant human mEH expressed in baculovirus expression system assessed as formation of 6-methoxy-2-naphthaldehyde preincubated for 5 mins followed by addition of CMNGC as substrate by fluorescent-based assay
T1 sequence (P07099 whole entry): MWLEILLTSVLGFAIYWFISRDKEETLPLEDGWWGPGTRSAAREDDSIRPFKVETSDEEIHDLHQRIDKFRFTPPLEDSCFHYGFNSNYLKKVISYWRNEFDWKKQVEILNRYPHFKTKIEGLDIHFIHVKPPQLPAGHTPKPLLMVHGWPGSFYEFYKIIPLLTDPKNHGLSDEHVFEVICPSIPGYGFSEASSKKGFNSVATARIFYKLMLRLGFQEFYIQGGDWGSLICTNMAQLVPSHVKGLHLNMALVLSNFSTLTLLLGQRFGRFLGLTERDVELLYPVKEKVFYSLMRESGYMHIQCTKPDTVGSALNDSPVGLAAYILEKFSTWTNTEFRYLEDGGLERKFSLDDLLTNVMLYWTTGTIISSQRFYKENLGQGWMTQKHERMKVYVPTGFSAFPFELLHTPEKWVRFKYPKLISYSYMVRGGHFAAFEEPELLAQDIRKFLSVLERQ

[4] = Antagonist activity at thyroid hormone receptor in rat GH3 cells expressing TRE at 10 uM measured after 24 hrs in presence of T3 by luciferase reporter gene assay; format: cell-based; conditions: GH3, 24 h
Summary of the method: (§1)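 GH3.TRE-Luc cells grown in regular growth medium, then seeded into 24-well plates for 24 h. Cells exposed 24 h with or without T3 plus test chemical in DMSO, kept at 0.5% (v/v) in exposure medium. Viability by total protein (BCA assay). Luciferase activity read on lysed cells.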

[5] = tested on: Liver microsome; experiment: Half life in human liver microsomes measured after 60 mins in presence of NADPH by LC-MS/MS analysis; format: ADME; conditions: 1 h
[6] = Protein binding in Balb/c mouse plasma at 1 uM by rapid equilibrium dialysis method; format: ADME, cell-free
Summary of the method: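 Mouse plasma protein binding measured at 1 µM compound by rapid equilibrium dialysis.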

[7] = target: T2, Bifunctional epoxide hydrolase 2 (Homo sapiens, UniProt P34913); experiment: Inhibition of recombinant human sEH expressed in insect High Five cells preincubated for 5 mins followed by addition of t-DPPO as substrate measured after 10 mins by liquid scintillation counter method; format: cell-based, BTI-TN-5B1-4
T2 sequence (P34913 whole entry): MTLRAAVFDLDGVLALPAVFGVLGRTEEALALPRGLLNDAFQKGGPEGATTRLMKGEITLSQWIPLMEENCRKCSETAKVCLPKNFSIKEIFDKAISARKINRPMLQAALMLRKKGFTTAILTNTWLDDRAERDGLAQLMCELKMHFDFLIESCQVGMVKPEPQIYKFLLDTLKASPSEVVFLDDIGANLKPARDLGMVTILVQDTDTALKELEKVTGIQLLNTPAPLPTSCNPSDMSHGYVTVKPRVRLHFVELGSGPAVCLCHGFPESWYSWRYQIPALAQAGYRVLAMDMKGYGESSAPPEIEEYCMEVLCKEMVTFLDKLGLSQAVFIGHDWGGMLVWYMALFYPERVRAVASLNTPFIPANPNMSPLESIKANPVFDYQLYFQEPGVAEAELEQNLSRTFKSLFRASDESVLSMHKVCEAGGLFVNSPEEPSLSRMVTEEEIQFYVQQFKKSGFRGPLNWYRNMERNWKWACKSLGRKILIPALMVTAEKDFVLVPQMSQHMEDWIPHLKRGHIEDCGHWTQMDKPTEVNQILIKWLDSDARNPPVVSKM

[8] = tested on: GH3; experiment: Cytotoxicity against rat GH3 cells expressing TRE and luciferase gene assessed as cell viability; format: cell-based
Summary of the method: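 GH3.TRE-Luc cells were seeded in 24-well plates for 24 h, then exposed for 24 h to test chemical in DMSO (0.5% v/v final), with or without T3. Viability per well was taken as total protein by BCA assay. Compounds were tested up to 10 µM.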

[9] = Cytotoxicity against human CFBE cells at 10 uM by Cytotox 96 non-radioactive cytotoxicity assay; format: cell-based
[10] = Stability in rat GH3 cells expressing TRE and luciferase gene assessed as percentage remaining at 10 uM measured after 24 hrs; format: ADME, cell-based; conditions: read-out: Stability
Summary of the method: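 Compound at 10 µM initial concentration incubated 24 h with GH3.TRE-Luc cells. Read-out is percentage of compound remaining, given as mean±SD.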

[11] = Agonist activity at thyroid hormone receptor in rat GH3 cells expressing TRE measured after 24 hrs in presence of T3 by luciferase reporter gene assay; format: cell-based; conditions: GH3, 24 h; summary of the method: as §1
[12] = Equilibrium solubility of the compound in sodium phosphate buffer at pH 7.4 measured after 24 hrs by LC-MS/MS analysis; format: physicochemical

Compound: CCC(=O)Nc1cc(Cl)c(Oc2ccc(O)c(-c3cccc(C#N)c3)c2)c(Cl)c1
- IC50 [1]: 0.58 µM

Compound: CCC(=O)Nc1cc(Cl)c(Oc2ccc(O)c(-c3ccc(C#N)cc3)c2)c(Cl)c1
- IC50 [1]: 11.9 µM

Compound: CCC(=O)Nc1cc(Cl)c(Oc2ccc(O)c(-c3ccccc3)c2)c(Cl)c1
- remaining at 1 h [2]: 63%
- IC50 [1]: 1.4 µM

Compound: CCC(=O)Nc1cc(Cl)c(Oc2ccc(O)c(-c3ccc(S(N)(=O)=O)cc3)c2)c(Cl)c1
- IC50 [1]: 2 µM

Compound: CC(=O)Nc1cc(Br)c(Oc2ccc(O)c(C(C)C)c2)c(Br)c1
- IC50 [1]: 8.8 µM

Compound: CCC(=O)Nc1cc(Cl)c(Oc2ccc(O)c(-c3ccc(NC(C)=O)cc3)c2)c(Cl)c1
- IC50 [1]: 15.6 µM

Compound: CCCCCCCCCSC(C)C(N)=O (configuration not stated)
- IC50 [3]: 6 µM

Compound: CCC(=O)Nc1cc(Br)c(Oc2ccc(O)c(C(C)C)c2)c(Br)c1
- IC50 [1]: 7.5 µM

Compound: CCC(=O)Nc1cc(Cl)c(Oc2ccc(O)c(-c3ccc(NC(N)=O)cc3)c2)c(Cl)c1
- inhibition at 10 µM [4]: 28%
- t1/2 [5]: 29 min
- PPB [6]: > 99%
- IC50 [7]: 7.5 µM
- Activity [8]: Non-toxic
- IC50 [3]: 26.3 µM
- Activity [9]: Non-toxic
- remaining at 24 h, 10 µM [10]: 103%
- EC50 [11]: > 10 µM
- IC50 [1]: 0.29 µM
- solubility thermodynamic at 24 h [12]: 21 µM (≈ 9.67 µg/mL)

Compound: CCC(=O)Nc1cc(Cl)c(Oc2ccc(O)c(-c3ccc(C(=O)NC)cc3)c2)c(Cl)c1
- IC50 [1]: 1.7 µM

Compound: CCOC(=O)CC(=O)Nc1cc(Br)c(Oc2cccc(C(C)C)c2)c(Br)c1
- IC50 [1]: > 50 µM

Compound: CCOC(=O)CC(=O)Nc1cc(Br)c(Oc2ccc(OC)c(C(C)C)c2)c(Br)c1
- IC50 [1]: > 25 µM

Compound: CC(C)c1cc(Oc2c(Br)cc(NC(=O)CCC(=O)O)cc2Br)ccc1O
- IC50 [1]: 3.2 µM

Compound: CCC(=O)Nc1cc(Cl)c(Oc2ccc(O)c(-c3cccc(C(N)=O)c3)c2)c(Cl)c1
- IC50 [1]: 0.46 µM

Compound: CC(C)c1cc(Oc2c(Br)cc(N)cc2Br)ccc1O
- IC50 [1]: 9.7 µM

Compound: CCC(=O)Nc1cc(Cl)c(Oc2ccc(O)c(-c3ccc(C(C)=O)cc3)c2)c(Cl)c1
- inhibition at 10 µM [4]: 33%
- t1/2 [5]: 5.7 min
- PPB [6]: > 99%
- IC50 [7]: 7.7 µM
- IC50 [3]: 97.8 µM
- remaining at 24 h, 10 µM [10]: 74%
- EC50 [11]: > 10 µM
- IC50 [1]: 0.35 µM
- solubility thermodynamic at 24 h [12]: < 0.04 µM

Compound: CCOC(=O)CC(=O)Nc1ccc(Oc2ccc(O)c(C(C)C)c2)c(Cl)c1
- IC50 [1]: 11.6 µM

Compound: CCOC(=O)CC(=O)Nc1cc(Cl)c(Oc2ccc(O)c(I)c2)c(Cl)c1
- IC50 [1]: 3.8 µM

Compound: CCOC(=O)CC(=O)Nc1cc(Cl)c(Oc2ccc(O)cc2Br)c(Cl)c1
- IC50 [1]: 29.3 µM

Compound: CCOC(=O)CCC(=O)Nc1cc(Br)c(Oc2ccc(O)c(C(C)C)c2)c(Br)c1
- IC50 [1]: 5.5 µM

Compound: CCC(=O)Nc1cc(Cl)c(Oc2ccc(O)c(-c3ccc(C(N)=O)cc3)c2)c(Cl)c1
- inhibition at 10 µM [4]: 66%
- t1/2 [5]: 15 min
- PPB [6]: > 99%
- IC50 [7]: 8.6 µM
- Activity [8]: Non-toxic
- IC50 [3]: 17.2 µM
- Activity [9]: Non-toxic
- remaining at 24 h, 10 µM [10]: 106%
- EC50 [11]: > 10 µM
- IC50 [1]: 0.35 µM
- solubility thermodynamic at 24 h [12]: 0.17 µM (≈ 0.0757 µg/mL)

Compound: C#Cc1cc(Oc2c(Cl)cc(NC(=O)CC(=O)OCC)cc2Cl)ccc1O
- IC50 [1]: 2.9 µM

Compound: CCOC(=O)CC(=O)Nc1cc(Br)c(Oc2ccc(O)c(C(C)C)c2)c(Br)c1
- IC50 [1]: 6.7 µM

Compound: CCOC(=O)CC(=O)Nc1cc(Cl)c(Oc2ccc(O)c(C(F)(F)F)c2)c(Cl)c1
- IC50 [1]: 3 µM

Compound: CCC(=O)Nc1cc(Cl)c(Oc2ccc(O)c(-c3ccc(C(=O)O)cc3)c2)c(Cl)c1
- IC50 [1]: 10.5 µM

Compound: CCOC(=O)CC(=O)Nc1cc(Cl)c(Oc2ccc(O)cc2)c(Cl)c1
- IC50 [1]: > 50 µM

Compound: CCOC(=O)CC(=O)Nc1cc(Cl)c(Oc2ccc(O)c(Br)c2)c(Cl)c1
- IC50 [1]: 4.9 µM

Compound: CCOC(=O)CC(=O)Nc1cc(Cl)c(Oc2ccc(O)c(C(C)C)c2)c(Cl)c1
- IC50 [1]: 3.8 µM

Reference: ChEMBL document CHEMBL3822419, “Rational Design of Potent and Selective Inhibitors of an Epoxide Hydrolase Virulence Factor from Pseudomonas aeruginosa” (J Med Chem, 2016)
